The list is not random: actives were taken first. Their share in the collection is about 3.1%.
BB579 growth dn: yeast BB579 growth reduction in restrictive medium | S. cerevisiae BB579 growth, OD615, 48 h | inhibition, % at 10 µM | AID 804 | 140,000 tested, 0.51% active;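 active means inhibition above a set limit, 3 SD over the mean compound inhibition, cut at about 44% in these data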
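test system = yeast BB579 (DeaD) | buffer or medium = restrictive CSMM-D medium | doses = single compound dose of 10 µM, 0.25% DMSO final | times = 4 h preincubation and 48 h exposure at 30 °C | technique = culture absorbance at 615 nm | benchmarks = amphotericin B 10 µg/mL, positive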
Yeast lifespan up: yeast lifespan extension | S. cerevisiae growth with nicotinamide, OD615; deaD strain in restrictive glucose medium | inhibition of the nicotinamide effect, % at 10 µM | 130,000 tested, 0.68% active;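 active means inhibition above a set limit, placed 3 SD over the median of all compounds, cut at about 26% in these data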;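 further: 0% = nicotinamide-treated wells and 100% = cells grown without nicotinamide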
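assay system = DeaD-strain S. cerevisiae | measured by = absorbance at 615 nm | probe or stimulus = nicotinamide 1.5 mM | buffer or medium = CSMM-D glucose medium, restrictive | times = 48 h at 30 °C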
INS promoter inh: TRM-6 insulin promoter activity inhibition; 130,000 tested, 0.9% active; TRM-6 cells, insulin promoter-eGFP reporter, imaging; reporter expression induced with tamoxifen; inhibition, % at 2 µM;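 active means inhibition above the mean plus 3 SD, with well images judged a real hit on visual review, cut at about 60% in these data, passing the limit was not always enough; inconclusive means inhibition over the cutoff but images rejected on review; inactive means inhibition not above the cutoff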
Insulin prom up: MIN6 insulin promoter up-regulation | AID 1625 | MIN6 insulin promoter-GFP reporter, high-content imaging; hits give high values | 190,000 tested, 0.3% active | z-score at 5 µM;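 active means z-score above 3 at 5 µM with at least 500 cells counted in the well; inconclusive means wells under 500 cells, flagged as cytotoxic or low count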
RAM network inh: inhibitors of the yeast RAM network; S. cerevisiae dse1pr::URA3 reporter, 5-FOA growth OD615, 2 d; analog-sensitive cbk1-as2 kinase mutant strain; inhibition, % at 50 µM; 190,000 tested, 1.8% active;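 active means inhibition above a set limit, 3 SD over mean compound inhibition, cut at about 8.4% in these data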;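 further: 0% = DMSO-only wells with no growth and 100% = 10 µM 1-NA-PP1 full growth; inhibition rescues growth on 5-FOA so higher OD means more RAM inhibition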
* hit, by the source's call; i = inactive; ? = inconclusive; · = not tested or not shown.

SMILES	BB579 growth dn	Yeast lifespan up	INS promoter inh	Insulin prom up	RAM network inh
CCOC(=O)c1c(-c2ccc(-c3ccccc3)cc2)csc1NC(=O)CCN1CCOCC1	95*	-8	·	-0.85	1
O=C(CNS(=O)(=O)c1ccccc1)NCC(=O)OCc1ccc(C(=O)c2ccccc2)cc1	-1	-2	34	-0.2	3
COC(=O)c1ccc(C(=O)OC)c(NC(=O)CN(c2ccccc2)S(=O)(=O)N(C)C)c1	·	·	·	-1.3	7
O=C(Nc1ccccc1)N1CCCC(c2nc(-c3ccc(F)cc3)no2)C1 (configuration not stated)	-68	-18	-28	-0.2	2
Clc1ccc(CO/N=C/c2c(-c3ccccc3)nc3n2CCS3)c(Cl)c1	-53	2	-68	·	11*
CCOC(=O)N1CCN(C(=O)CN(c2ccc3c(c2)OCO3)S(C)(=O)=O)CC1	8	-11	79*	0.32	1
C=CCn1c(SCC(=O)NCc2ccc3c(c2)OCO3)nnc1-c1cccnc1	·	·	76*	0.44	2
CCOC(=O)c1cc(C)nc(Sc2ccc(C)cc2)c1C#N	·	·	·	0.11	·
CCCNC(=O)C1CCN(c2cc(-c3ccccc3)nc3ncnn23)CC1	·	·	24	-0.04	2
COc1ccc(Br)c2oc(S)cc(=O)c12	-47	1	71*	2.2	-1
C=CCN(c1cccc(C(F)(F)F)c1)S(=O)(=O)c1cccc(C(=O)OCC(=O)Nc2ccccc2)c1	-20	4	23	0.34	9.0*
O=C(CSc1nc2ccccc2c(=O)n1CCCN1CCOCC1)NC12CC3CC(CC(C3)C1)C2	·	·	·	·	1
O=C(Nc1ccc(S(=O)(=O)Nc2ncccn2)cc1)c1cnc(Cl)c(Cl)c1	·	·	·	-0.65	11*
O=C(c1ccco1)n1nc(-c2cccnc2)nc1NCc1ccco1	·	·	-25	-0.15	2
CCCOc1ccc(C(=O)CCNc2cccc(Cl)c2)cc1	·	·	·	·	9.8*
O=C(NCc1ccc(Cl)cc1)C1CCC(CNc2c(N3CCOCC3)c(=O)c2=O)CC1 (configuration not stated)	·	·	·	0.75	·
Cc1cccc(Nc2nc(N)nc(CN3CCC(C)CC3)n2)c1C	-19	·	100*	0.86	0
CCOC(=O)c1cnc(SC)nc1Oc1cccc(NS(=O)(=O)c2ccc(F)cc2)c1	-33	2	45	0.15	9.8*
COc1cc(NS(=O)(=O)c2ccc(NC(=S)NC(=O)/C=C/c3ccc(F)cc3)cc2)ncn1	·	·	·	0.63	·
CCN(c1ccccc1)S(=O)(=O)c1ccc(C(=O)OC(C)C(=O)NCCC2=CCCCC2)cc1 (configuration not stated)	-12	3	5	-0.16	9.0*
O=C(N=c1ccn(-c2nc3ccccc3nc2NS(=O)(=O)c2ccccc2)cc1)c1cccs1	-47	5	-4	1.1	8.5*
CN1CCc2cc3c(c4c2[C@H]1[C@H](O)c1ccccc1-4)OCO3	62*	-5	14	-0.26	0
O=C(Nc1ccsc1C(=O)N1CCCC1)c1ccccc1	·	·	91*	-0.44	4
O=C(NC(=S)Nc1ccc(Cl)cc1)c1ccccc1	·	·	·	0.58	·
COc1ccc2c(=O)c3c(=O)n(Cc4ccco4)c(-c4ccco4)nc3oc2c1	-66	75*	10	0.34	-1
SMILES	BB579 growth dn	Yeast lifespan up	INS promoter inh	Insulin prom up	RAM network inh
Cc1ccccc1Nc1nc(CSc2nnnn2-c2ccccc2)cs1	-55	-17	69*	-0.26	2
C[C@H]1O[C@@H](O[C@H]2[C@@H](O)C[C@H](O[C@H]3[C@@H](O)C[C@H](O[C@H]4CC[C@@]5(C)[C@H](CC[C@@H]6[C@@H]5C[C@@H](O)[C@]5(C)[C@@H](C7=CC(=O)OC7)CC[C@]65O)C4)O[C@@H]3C)O[C@@H]2C)C[C@H](O)[C@@H]1O	-25	4	100*	·	0
C=CCn1c(COc2ccccc2)nnc1SCC(=O)Nc1ccc2c(c1)OCCO2	-16	-2	-92	0.91	4
COc1ccc(C2CC(c3ccccc3)=NN2C(=O)COC(=O)C2(C)CC2(Cl)Cl)cc1 (configuration not stated)	·	·	-29	-1.1	2
CCOc1cc(-c2cn(S(=O)(=O)c3cccc4nsnc34)nc2N)cc(OCC)c1OCC	15	-6	·	·	-1
CCOC(=O)CC1C(=O)NCCN1C(=O)c1cc2c(=O)n3cccc(C)c3nc2s1 (configuration not stated)	-6	-5	·	0.36	0
C=CCNC(=O)C1CCN(S(=O)(=O)c2ccc(Br)cc2)CC1	-10	-5	·	3.1*	3
CSC(=S)N/N=C(\C)c1ccccc1	·	·	53	-0.34	-1
COc1cc(NC(=O)c2ccc(NS(=O)(=O)c3c(C)noc3C)cc2)cc(OC)c1	-39	-2	·	0.95	11*
Cc1ccc(C)c2[nH]c(=O)c(CCNC(=O)c3cc4ccccc4o3)cc12	-16	0	30	-0.5	8.5*
CN(C)c1ccc(/C=C(/C(=O)c2ccc(Cl)cc2Cl)n2cncn2)cc1	3	17	41	0.33	1
CCCn1nc(NC(=O)c2ccco2)c2cc3cc(C)ccc3nc21	·	·	·	-0.25	·
Cc1ccc(C)c(C(=O)OCC(=O)Nc2ccc(N3CCOCC3)cc2)c1	·	·	·	-0.31	3
CC1=NNC(=O)C1C(c1ccccc1)C1C(=O)NN=C1C (configuration not stated)	·	·	50	·	1
O=C(Nc1ccn(Cc2ccccc2F)n1)c1ccc(COc2cccc(Br)c2)cc1	-22	0	0	-0.55	11*
CC(=O)c1cccc(NC(=O)/C=C/c2ccc([N+](=O)[O-])s2)c1	·	·	i	?	4
CCOC(=O)N/N=C(\C)c1ccccc1OC(F)F	-5	2	36	0.57	0
COc1ccc(S(=O)(=O)Nc2ccc3c(c2)OCO3)cc1C	-6	-9	86*	·	2
O=c1c(-c2ccc(Cl)cc2)[n+]([O-])c2ccccc2n1O	100*	-15	-44	-0.12	1
CCOC(=O)c1c(-c2ccc(C)o2)csc1NC(=O)CSc1nnnn1-c1ccccc1	-57	3	-6	-1.1	8.6*
COc1ccc(-c2csc(NC(=S)NC(=O)/C=C/c3ccco3)n2)cc1OC	-18	4	-28	·	9.7*
Clc1ccc(-[n+]2c(-c3cccc(Br)c3)[nH]c3nc4ccccc4nc32)cc1	·	·	·	-0.33	·
Cc1nn(-c2nnc(NC3CCCCC3)nn2)c(C)c1Br	-16	-1	-8	-0.2	1
CCO/C=C1/C(=O)N(Cc2ccccc2)C(=O)c2ccccc21	13	32*	50	0.51	-1
N#Cc1c(C(F)(F)F)cc(-c2ccccc2)nc1SCc1nc(N)nc(N2CCOCC2)n1	-11	-15	-251	·	3
SMILES	BB579 growth dn	Yeast lifespan up	INS promoter inh	Insulin prom up	RAM network inh
COc1ccc(/C=N/Nc2nccnc2Cl)cc1	-25	-8	83*	-0.05	2
Nc1nc(Nc2cccc(Cl)c2)n[nH]1	·	·	·	-0.22	·
Cc1ccc(S(=O)(=O)C2C(=O)N(C)C3(C)CC2c2ccccc2O3)cc1C (configuration not stated)	-32	-2	·	0.08	4
C=CCn1c(SCC(=O)OCC)nc2cc(C(=O)NCc3ccco3)ccc2c1=O	-31	-8	-44	-0.02	3
N#Cc1cc2c(nc1SCc1ccc(Cl)cc1)CCCC2	-33	·	50	·	8.7*
CCOC(=O)CC1COCCN1C(=O)CCc1nnc(-c2ccsc2)o1 (configuration not stated)	·	·	·	·	1

Compound activity from PubChem BioAssay.
